Experimental data published in ChEMBL document CHEMBL1125031, “Structure-activity relationship of antiestrogens. Studies on 2,3-diaryl-1-benzopyrans” (J Med Chem, 1990).
Values belong to the molecule of their own block, whether it stands above or below them.

Columns and labels:
[1] = target: T1, Estrogen receptor (Rattus norvegicus) (UniProt P06211+Q62986); assay: Estrogenic activity as mean uterine weight in rats after 10 ug dose; assay type: functional
Procedure, shortened: (§1)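 Immature female Sprague-Dawley rats, 21–23 days old, in groups of 6–9. Test doses suspended in 0.2 mL propylene glycol–0.9% saline (1:1, v/v) and given subcutaneously on three consecutive days; vehicle-only controls. Autopsy 24 h after the last injection, uterine wet weight recorded in mg as mean ± SD.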

[2] = target: T1, Estrogen receptor (Rattus norvegicus); assay: Antiestrogenic activity in presence of estradiol as mean uterine weight in rats after 10 ug dose; assay type: functional
[3] = target: T1, Estrogen receptor (Rattus norvegicus); assay: Estrogenic activity as mean uterine weight in rats after 1 mg dose; assay type: functional; procedure, shortened: as §1
[4] = target: T1, Estrogen receptor (Rattus norvegicus); assay: Estrogenic activity as mean uterine weight in rats at 30 ug/rat; assay type: functional; procedure, shortened: as §1
[5] = target: T1, Estrogen receptor (Rattus norvegicus); assay: Mean percent inhibition of uterotrophic effect in rats at 10 ug/rat; assay type: functional
[6] = target: T1, Estrogen receptor (Rattus norvegicus); assay: Mean percent inhibition of uterotrophic effect in rats at 30 ug/rat; assay type: functional
[7] = target: T1, Estrogen receptor (Rattus norvegicus); assay: Antiestrogenic activity in presence of estradiol at 0 ug/rat; assay type: functional
[8] = target: T1, Estrogen receptor (Rattus norvegicus); assay: Antiestrogenic activity in presence of estradiol at 10 ug/rat; assay type: functional
[9] = target: T1, Estrogen receptor (Rattus norvegicus); assay: Mean percent inhibition of uterotrophic effect in rats at 0 ug/rat; assay type: functional
[10] = target: T1, Estrogen receptor (Rattus norvegicus); assay: Antiestrogenic activity in presence of estradiol at 1 ug/rat; assay type: functional
[11] = target: T1, Estrogen receptor (Rattus norvegicus); assay: Antiestrogenic activity in presence of estradiol at 30 ug/rat; assay type: functional
[12] = target: T1, Estrogen receptor (Rattus norvegicus); assay: Estrogenic activity as mean uterine weight in rats at 0 ug/rat; assay type: functional; procedure, shortened: as §1
[13] = target: T1, Estrogen receptor (Rattus norvegicus); assay: Mean percent inhibition of uterotrophic effect in rats at 1 ug/rat; assay type: functional
[14] = target: T1, Estrogen receptor (Rattus norvegicus); assay: Estrogenic activity as mean uterine weight in rats at 1 ug/rat; assay type: functional; procedure, shortened: as §1
[15] = target: T1, Estrogen receptor (Rattus norvegicus); assay: Estrogenic activity as mean uterine weight in rats at 10 ug/rat; assay type: functional; procedure, shortened: as §1
[16] = target: T1, Estrogen receptor (Rattus norvegicus); assay: Antiestrogenic activity in presence of estradiol as mean uterine weight in rats at 1 mg dose

Structure (SMILES): c1ccc(C2=C(c3ccc(OCCN4CCCC4)cc3)Oc3ccccc3C2)cc1
Mean weight [3]: 24 mg
Mean weight [2]: 29.4 mg

Structure (SMILES): COc1ccc2c(c1)OC(c1ccc(OCCN3CCCC3)cc1)C(c1ccccc1)=C2 (stereo unspecified)
Mean weight [4]: 25 mg
inhibition [5]: 50%
inhibition [6]: 65%
Mean weight [7]: 44.7 mg
Mean weight [8]: 27.5 mg
inhibition [9]: 0%
Mean weight [10]: 38.3 mg
Mean weight [11]: 23.6 mg
Mean weight [1]: 27.6 mg
Mean weight [12]: 10.6 mg
Mean weight [2]: 28.3 mg
inhibition [13]: 9%
Mean weight [14]: 23.8 mg

Structure (SMILES): O=c1c(-c2ccccc2)c(-c2ccc(OCCN3CCCC3)cc2)oc2ccccc12
Mean weight [1]: 13.2 mg
Mean weight [2]: 40.3 mg

Structure (SMILES): O=c1c(-c2ccccc2)c(-c2ccccc2)oc2cc(OCCN3CCCC3)ccc12
Mean weight [1]: 11.1 mg
Mean weight [2]: 40.7 mg

Further lines, results first:

Mean weight [1]: 12 mg
Mean weight [2]: 46.5 mg
Structure (SMILES): COc1ccc2c(c1)OC(c1ccc(OCCN3CCCC3)cc1)C(c1ccccc1)C2=O (stereo unspecified)

Mean weight [4]: 23.6 mg
inhibition [5]: 66%
inhibition [6]: 70%
Mean weight [7]: 45.1 mg
Mean weight [15]: 24.6 mg
inhibition [9]: 0%
Mean weight [10]: 39.9 mg
Mean weight [11]: 22.2 mg
Mean weight [1]: 24.6 mg
Mean weight [12]: 11.2 mg
inhibition [13]: 12%
Mean weight [14]: 22.5 mg
Structure (SMILES): C1=C(c2ccccc2)C(c2ccc(OCCN3CCCC3)cc2)Oc2ccccc21 (stereo unspecified)

Mean weight [16]: 46.7 mg
Mean weight [3]: 26.2 mg
Structure (SMILES): Oc1ccc(C2=C(c3ccccc3)Cc3ccccc3O2)cc1

Mean weight [3]: 13.8 mg
Mean weight [2]: 48.8 mg
Structure (SMILES): Oc1ccc(C2Oc3ccccc3C=C2c2ccccc2)cc1 (stereo unspecified)

Mean weight [3]: 14.9 mg
Mean weight [2]: 59 mg
Structure (SMILES): Oc1ccc(C2Oc3ccccc3CC2c2ccccc2)cc1 (stereo unspecified)

Mean weight [3]: 12.3 mg
Mean weight [2]: 57.2 mg
Structure (SMILES): c1ccc(C2Cc3ccccc3OC2c2ccc(OCCN3CCCC3)cc2)cc1 (stereo unspecified)
